RBBP9 inhibitor: human RBBP9 hydrolase inhibition. O75884. recombinant RBBP9, FP-Rh probe fluorescence polarization. inhibition, % at 7.94 µM. actives 0.2% (n = 220,000). AID 1515;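 active = inhibition above the campaign mean of all tested compounds plus 3 SD, cut at about 14% in these data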
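System: RBBP9 protein / Quantity: 2.5 µM RBBP9 dispensing solution, before mixing / Also added: Serine-hydrolase probe FP-Rh, 375 nM pre-mixing / Dosing: 7.94 µM single dose, 0.794% DMSO / Timing: enzyme-compound preincubation 30 min, then probe labeling 45 min, 25 °C / Signal: FP readout at 525/598 nm / Controls: DMSO-treated enzyme wells and wells lacking RBBP9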
Fam108B inh: blocks mouse Fam108B hydrolase in RBBP9 counter-screen; recombinant Fam108B, FP-Rh probe fluorescence polarization; inhibition, % at 9.51 µM; actives 0.33% (n = 300,000); AID 1947;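 active = inhibition above the screen mean inhibition plus 3 SD, computed separately per campaign, cut at about 18% in these data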;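 also: inhibitors lower polarization as less probe binds the enzyme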
LYPLA2 counter: counter-screen for PME1 inhibitors: inhibitors of human LYPLA2; recombinant LYPLA2, FP-Rh probe fluorescence polarization; actives 0.38% (n = 320,000); AID 2177; O95372; inhibition, % at 5.9 µM;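 active = inhibition above the screen-wide mean plus 3 SD, limit set per campaign, cut at about 26% in these data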
LYPLA1 inh: LYPLA1 (human) inhibition in PME1 counter-screen | O75608 | recombinant LYPLA1, FP-Rh probe fluorescence polarization | inhibition, % at 5.9 µM | actives 0.16% (n = 320,000);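 active = inhibition above the mean of all tested compounds plus 3 SD, set per campaign, cut at about 14% in these data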;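 also: inhibitors block serine hydrolase probe labeling of LYPLA1 so polarization falls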
PME-1 inh: blocks human protein phosphatase methylesterase 1 | Q9Y570 | recombinant PME-1, FP-Rh probe fluorescence polarization | inhibition, % at 5.9 µM | actives 0.53% (n = 320,000) | AID 2130;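 active = inhibition above the campaign mean of all compounds plus 3 SD, cut at about 26% in these data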;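 also: competitive labeling of PME-1 active site by serine hydrolase directed probe; inhibitors block probe labeling so polarization falls and inhibition rises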
Target sequence (Q9Y570 whole entry, looked up): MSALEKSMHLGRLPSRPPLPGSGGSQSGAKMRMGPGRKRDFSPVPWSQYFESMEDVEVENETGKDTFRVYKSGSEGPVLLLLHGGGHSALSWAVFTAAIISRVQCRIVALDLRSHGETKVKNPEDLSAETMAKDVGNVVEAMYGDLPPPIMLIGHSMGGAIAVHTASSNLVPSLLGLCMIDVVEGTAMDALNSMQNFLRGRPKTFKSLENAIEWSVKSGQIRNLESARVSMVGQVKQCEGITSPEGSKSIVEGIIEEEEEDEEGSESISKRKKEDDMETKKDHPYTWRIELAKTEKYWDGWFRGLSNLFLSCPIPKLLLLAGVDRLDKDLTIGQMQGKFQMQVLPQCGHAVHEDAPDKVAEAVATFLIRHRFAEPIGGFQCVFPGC
Fam108b inh conf: confirmation of mouse Fam108b serine hydrolase inhibitors | shares compounds with Fam108B inh | recombinant Fam108b, FP-Rh probe fluorescence polarization | inhibition, % at 9.51 µM | actives 44% (n = 930);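 active = inhibition above a limit from the primary screen, the mean over all compounds plus 3 SD, cut at about 19% in these data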;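 also: inhibitors free the probe so polarization falls as inhibition rises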
Fam108b ABPP HTS: mouse ABHD17B inhibition; shares compounds with Fam108B inh; recombinant Fam108b, gel-based ABPP, fluorophosphonate probe; inhibition, % at 20 µM; actives 44% (n = 260); AID 588649; in the data active = inhibition above about 40%
Of the large screens only hits and unclear results are named; the others gave an inactive call (follow-up assays come after a bar, where shown). Sampled rows, rich in hits. Any-hit rate of the full collection: about 0.99%.

COc1ccc(C(=O)OCC(=O)NCc2ccccc2)c(OC)c1OC	none
Cc1c(NC(=O)Nc2ccc(Cl)c(Cl)c2)sc(=S)n1C	Fam108B inh 32, PME-1 inh 30 | Fam108b inh conf 25
C#CCn1cc(/C=N/Nc2nc3ccccc3[nH]2)c2ccccc21	Fam108B inh 30 | Fam108b inh conf 21
Cc1cc(C)cc(Nc2nc(-c3ccc(S(=O)(=O)N4CCCC4)cc3)cs2)c1	Fam108B inh 24 | Fam108b inh conf inactive
Cc1c2ccccc2nc2c(F)c(NCCO)c(F)c(F)c12	Fam108B inh 19 | Fam108b inh conf inactive
O=C(NC(CSCc1ccccc1)C(=O)N/N=C/c1ccc(O)cc1O)c1ccc([N+](=O)[O-])cc1 (stereo not drawn)	Fam108B inh 23 | Fam108b inh conf inactive
Cc1cc2nc(-c3ccc(SCc4ccc(C#N)cc4)nc3)[nH]c2cc1C	Fam108B inh 26 | Fam108b inh conf inactive
CCN(CC)c1ccc2c(-c3ccc(S(=O)(=O)O)cc3S(=O)(=O)[O-])c3ccc(=[N+](CC)CC)cc-3oc2c1	Fam108B inh 90, PME-1 inh active (no result: RBBP9 inhibitor) | Fam108b inh conf 166
O=C(Nc1ccc2nc(-c3ccco3)c(-c3ccco3)nc2c1)NC1CC1	none (no result: Fam108B inh, LYPLA2 counter, LYPLA1 inh, PME-1 inh)
Cc1nc(S/C(=C/c2ccc(-c3ccc(C(=O)O)cc3)o2)C(=O)O)n[nH]1	none
N#Cc1ccc2ccn(CC(=O)NCc3ccccc3)c2c1	Fam108B inh 33 | Fam108b inh conf inactive
Cc1ccc(-n2c(C)c([N+](=O)[O-])c3ccc(O)c(CN(C)C)c32)cc1	none
O=S(=O)(Nc1cc(Sc2cccc3cccnc23)c(O)c2ccccc12)c1ccc(F)cc1	none
O=C(NCCNC(=O)c1cc(OCC(F)(F)F)ccc1OCC(F)(F)F)Nc1ccc(Cl)cc1	none
CCN(CC)S(=O)(=O)c1ccc(Nc2ccc(-c3ccc4c(c3)OCCO4)nn2)cc1	Fam108B inh 20 | Fam108b inh conf inactive
Cc1occc1-c1nnc(SCCCC(=O)c2ccc(F)cc2)n1C	none
Oc1ccc(C=NNc2ccnc3cc(Cl)ccc23)c(O)c1O	none (no result: RBBP9 inhibitor, Fam108B inh, LYPLA2 counter, LYPLA1 inh, PME-1 inh) | Fam108b ABPP HTS 80
Cn1c(NCCc2ccccc2)cc(=O)n(C)c1=O	none
O=C(Cc1ccccc1)N1CCCC(c2nc(-c3ccc(S(=O)(=O)N4CCCC4)cc3)no2)C1 (stereo not drawn)	none
COc1cccc(/C=N/NC(=O)c2[nH]c(C)c(C(=O)N/N=C/c3cccc(OC)c3O)c2C)c1O	Fam108B inh 39, PME-1 inh 35 | Fam108b inh conf 60
COCCn1c(N)c(C(=O)OCc2ccccc2)c2nc3ccccc3nc21	Fam108B inh 42 | Fam108b inh conf inactive
O=c1oc(-c2ccccc2Cl)nc2ccsc12	Fam108B inh 34 | Fam108b inh conf 32 | Fam108b ABPP HTS 85
O=C(N/N=C/c1c[nH]c2ccccc12)c1cc(-c2ccc(-c3ccccc3)cc2)n[nH]1	none
O=C(NC1CCC(O)CC1)c1ccc(-c2ccc([N+](=O)[O-])cc2)o1 (stereo not drawn)	none
Cn1c2ccccc2c(=O)n2c(=O)c3ccccc3cc12	Fam108B inh 29 | Fam108b inh conf inactive
Cc1sc2ncnc(N/N=C/c3ccccc3O)c2c1C	Fam108B inh 19 | Fam108b inh conf inactive
CCC(=O)NC(=S)Nc1ccc(NC(=O)c2ccc([N+](=O)[O-])cc2Cl)cc1	Fam108B inh 34 | Fam108b inh conf inactive
O=C(c1ccc(F)c(S(=O)(=O)N2CCOCC2)c1)N1CCc2ccccc21	none (no result: RBBP9 inhibitor)
COc1ccc(NC(=O)C2=CN3CCS(=O)(=O)N=C3C=C2)c(OC)c1	none (no result: RBBP9 inhibitor, Fam108B inh)
Nc1cc(Oc2cccnc2)cc([N+](=O)[O-])c1	none (no result: Fam108B inh, LYPLA2 counter, LYPLA1 inh, PME-1 inh)
c1coc(-c2nnc(-c3ccco3)nn2)c1	Fam108B inh 22 (no result: RBBP9 inhibitor) | Fam108b inh conf inactive
COc1ccc(C(=O)c2ccc(OC)c(OC)c2)cc1OC	none
Cc1cc(S(=O)(=O)N2CCCCC2)ccc1OCC(=O)N1CCOCC1	none (no result: RBBP9 inhibitor)
COc1ccc(NS(=O)(=O)c2ccc3oc(Nc4ccc5c(c4)OCCO5)nc3c2)cc1	Fam108B inh 30, PME-1 inh 32 | Fam108b inh conf inactive
COc1ccc(N2CCN(C(=O)c3ccc(C)cc3)CC2)c([N+](=O)[O-])c1	none
CCN(CC)c1ccc(/C=N/Nc2nc3ccccc3[nH]2)c(O)c1	Fam108B inh 21 | Fam108b inh conf 19

Screening data: PubChem, The Scripps Research Institute Molecular Screening Center
